Scp-1 inhibitor: Scp-1 (human) phosphatase inhibition. AID 493091. Q9GZU7. actives 0.88% (n = 340,000). inhibition, % at 20 µM. Recombinant Scp1, phosphopeptide, malachite green phosphate absorbance;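 active = inhibition above about 50% at 20 µM, limit read from the data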
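System: SCP-1 catalytic domain; Reagent: Phospho 17-mer peptide substrate; Doses: one concentration, 20 µM, with 1.0% DMSO; Incubation: 45 min room-temperature reaction, 5 min colour, 30 min stabiliser; Signal: Phosphate-binding colour reagent, absorbance read at 630 nm.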
LMPTP block: blocks human LMPTP phosphatase; P24666; recombinant LMPTP-A, OMFP fluorogenic substrate, fluorescence intensity; inhibition, % at 20 µM; actives 0.22% (n = 360,000);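 active = compounds that cut the enzyme signal by at least half of the control window in the single-dose screen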
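Material: LMPTP-A; amount: 0.625 nM enzyme; doses: single 20 µM dose; times: reaction 50 min, room temperature, dark; technique: fluorescence intensity of OMFP turnover product; benchmarks: no-enzyme and uninhibited controls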
DNMT1 block: DNMT1 (human) enzyme inhibition. actives 0.83% (n = 360,000). AID 588458. DNMT1 molecular beacon, Hinp1I cleavage, fluorescence. inhibition (reported as % activation of signal), % at 10 µM; in the data active = inhibition above about 50%
Target sequence (P26358 504-1616 limits assumed): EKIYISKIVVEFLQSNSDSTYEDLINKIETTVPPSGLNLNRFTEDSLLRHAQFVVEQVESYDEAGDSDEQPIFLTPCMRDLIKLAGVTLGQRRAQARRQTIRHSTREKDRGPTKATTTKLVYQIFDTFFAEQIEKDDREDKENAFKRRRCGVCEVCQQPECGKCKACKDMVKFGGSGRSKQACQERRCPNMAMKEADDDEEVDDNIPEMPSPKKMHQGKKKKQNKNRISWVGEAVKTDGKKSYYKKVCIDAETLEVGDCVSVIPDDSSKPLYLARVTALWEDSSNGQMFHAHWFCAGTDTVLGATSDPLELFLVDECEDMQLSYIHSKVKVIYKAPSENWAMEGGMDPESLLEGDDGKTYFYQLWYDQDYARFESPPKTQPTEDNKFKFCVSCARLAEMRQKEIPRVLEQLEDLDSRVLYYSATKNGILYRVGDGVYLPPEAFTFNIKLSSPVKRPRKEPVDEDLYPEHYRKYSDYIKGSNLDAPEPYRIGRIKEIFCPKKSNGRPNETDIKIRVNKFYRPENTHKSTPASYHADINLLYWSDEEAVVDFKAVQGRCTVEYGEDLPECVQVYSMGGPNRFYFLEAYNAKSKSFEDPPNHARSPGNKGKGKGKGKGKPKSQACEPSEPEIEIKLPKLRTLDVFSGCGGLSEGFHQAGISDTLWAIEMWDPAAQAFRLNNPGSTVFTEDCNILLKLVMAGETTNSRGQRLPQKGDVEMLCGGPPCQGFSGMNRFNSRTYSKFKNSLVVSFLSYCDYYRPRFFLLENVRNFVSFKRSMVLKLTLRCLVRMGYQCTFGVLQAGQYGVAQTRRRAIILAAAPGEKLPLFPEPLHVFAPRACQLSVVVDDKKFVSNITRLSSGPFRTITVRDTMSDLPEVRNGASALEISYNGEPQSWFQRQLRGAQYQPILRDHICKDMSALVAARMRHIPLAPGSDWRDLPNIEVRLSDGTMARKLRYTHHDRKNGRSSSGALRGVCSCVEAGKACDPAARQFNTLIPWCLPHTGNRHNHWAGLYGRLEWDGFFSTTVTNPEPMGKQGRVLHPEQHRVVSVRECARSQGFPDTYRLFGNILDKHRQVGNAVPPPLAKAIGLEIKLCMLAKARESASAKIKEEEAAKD
UBC9 SUMO inh: blocks human SUMOylation mediated by UBC9. inhibition, % at 35 µM. actives 0.36% (n = 290,000). HTRF SUMOylation assay, SAE1/SAE2 + UBC9, in vitro. P63279; in the data active = inhibition above about 50%, passing the limit was not always enough
STEP inh: blocks human striatal-enriched tyrosine phosphatase; actives 0.25% (n = 360,000); P54829; AID 588621; recombinant STEP, OMFP fluorogenic substrate, fluorescence; inhibition, % at 20 µM;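 active = inhibition at 20 µM, scaled per plate between control wells, above about 37%, limit read from the data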
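System: STEP (striatal-enriched tyrosine phosphatase) enzyme, cell-free; medium: Bis-Tris pH 6.0 buffer with DTT, detergent; dosing: 20 µM, 1% DMSO; times: reaction 20 min, ambient temperature; detection: fluorescence, 480/540 nm; read-out basis: normalized % inhibition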
SUMO1 PPI mod: alters human SUMO1 binding to SIM partners. SUMO1 binding to a labelled peptide, TR-FRET, 1 h. inhibition, % at 20 µM. actives 0.33% (n = 360,000); in the data active = inhibition above about 37%
DNMT1 interf DR: shows spectral interference in the DNMT1 beacon assay. shares compounds with DNMT1 block. molecular beacon fluorescence, spectral interference counter-screen. IC50, µM. 200 tested, under 10 active. AID 602382; call rule not given here
DNMT1 inh conf: DNMT1 inhibition confirmation, single concentration. shares compounds with DNMT1 block. DNMT1 molecular beacon HinP1I cleavage, fluorescence. inhibition, % at 10 µM. actives 8% (n = 2,300);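 active = average inhibition of at least 30% in the single-concentration confirmation test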
DNMT1 interf: beacon fluorescence artifact counter-screen. shares compounds with DNMT1 block. DNMT1 molecular beacon spectral interference counterscreen, fluorescence 485/520. activation (fluorescence interference), % at 10 µM. actives 1% (n = 2,300);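 active = activation of at least 30% at 10 µM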;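 also: DNMT1 catalytic domain with a HinP1I cleavage step and a FAM/dabcyl DNA beacon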
Hits are given with their value; 0 = inactive; - = not tested or not shown. The list is not random: actives were taken first. Their share in the collection is about 1.9%.

SMILES	Scp-1 inhibitor	LMPTP block	DNMT1 block	UBC9 SUMO inh	STEP inh	SUMO1 PPI mod	DNMT1 inh conf	DNMT1 interf	others
C=CCn1c(SCC(=O)c2[nH]c(C)c(C(=O)OCC)c2C)nc2scc(-c3ccccc3)c2c1=O	0	0	57	0	0	0	0	0
CN(C)S(=O)(=O)c1cccc(NC(=O)COC(=O)/C=C/c2ccc(Br)o2)c1	0	0	0	0	0	0	-	-
CC(C)OCCCNC(=O)CN1C(=O)CSc2ccc(S(=O)(=O)N3CCCCC3)cc21	0	0	69	-	0	0	0	0
CCOC(=O)/C(C#N)=C/c1ccc(OCC(=O)Nc2ccc(C)c(C)c2)c(OC)c1	0	0	54	0	0	0	0	0
N#Cc1cnc2nc1NCCCCCCC2	-	0	0	-	0	0	-	-
COc1ccccc1Cc1c(-c2ccco2)nc2ccc(Br)cn12	-	0	71	-	0	0	0	0
O=C(COC(=O)/C=C/c1cccc(F)c1)Nc1cccc(S(=O)(=O)NC2=NCCCCC2)c1	0	0	0	-	0	0	-	-
CN(c1ccccc1)c1ccc(/C=C(\CCC(=O)O)c2nc3ccccc3s2)cc1[N+](=O)[O-]	0	0	74	-	0	0	0	0	DNMT1 interf DR=0
OC[C@@H]1CN(Cc2cccc(C(F)(F)F)c2)C[C@H](n2cnc3c(NCc4ccco4)ncnc32)O1	-	0	0	-	0	0	-	-
CCn1nnnc1NCc1ccc(N2CCCC2)cc1	0	60.2	81.5	0	0	0	0	0
O=C1COc2ccc(C(=O)COC(=O)c3ncc(Cl)c(Cl)c3Cl)cc2N1	0	0	0	-	0	0	-	-
O=C(CSc1nc2ccccc2c(=O)n1CC1CCCO1)Nc1ccc(F)cc1 (stereo not drawn)	0	0	0	0	0	0	-	-
Nc1nnnn1/N=C/c1cc(Cl)cc(Cl)c1OCc1ccc(Cl)cc1Cl	0	0	58.8	0	0	0	0	0
O=C(Nc1cccc(C(F)(F)F)c1)c1cccnc1N1CCN(c2ccccc2)CC1	0	0	0	0	0	0	-	-
COc1ccc2c3c(cccc13)N(C)N=C2C	0	0	93	0	0	0	0	0
COCCCn1c(SCC(=O)Nc2ccc(C)cc2)nc2ccccc2c1=O	0	0	0	0	0	0	-	-
COc1cc(/C=C(\C#N)c2nc3ccccc3s2)ccc1OCC(=O)Nc1ccccc1	0	0	57	0	0	0	0	0
Cc1ccc(N=C2NC(=O)/C(=C/C=C/c3ccco3)S2)cc1	0	0	87.0	0	0	0	0	0
CCC(C)[C@H](NC(=O)[C@@H]1Cc2ccccc2CN1)C(=O)Nc1ccc2c(c1)OCO2 (stereo partly drawn)	0	0	0	0	0	0	-	-
CCOc1ccccc1/C=N/NC(=O)C[n+]1ccccc1	0	0	0	-	0	0	-	-
COc1cc(Cl)c(C)cc1Nc1ncccn1	0	0	0	0	0	0	-	-
O=C(/C=C/c1ccc(Cl)cc1)NC(=S)Nc1ccc(NC(=O)c2ccco2)cc1	0	0	58	0	0	0	0	0
Cc1ccc(NC(=O)Cn2cnc(C(=O)Nc3ccc(C)c(C)c3)n2)cc1C	0	0	51.8	-	0	0	0	0
COc1cc(/C=N/NC(=O)c2ccncc2)ccc1OCC(=O)Nc1ccccc1	0	0	0	0	0	0	-	-
CCC(CC)C(=O)N(C)c1c(C)nc2c(OCc3ccccc3C)cccn12	-	0	68	-	0	0	0	0
SMILES	Scp-1 inhibitor	LMPTP block	DNMT1 block	UBC9 SUMO inh	STEP inh	SUMO1 PPI mod	DNMT1 inh conf	DNMT1 interf	others
CCN(CC)c1ccc(C(=O)NC(=S)Nc2cc(S(=O)(=O)N3CCOCC3)ccc2-n2cncn2)cc1	0	0	0	0	0	0	-	-
COc1ccc(S(=O)(=O)NC(=O)C2(C)CCN2C(=O)Cc2cc(C)cc(C)c2)cc1OC (stereo not drawn)	-	0	0	-	0	0	-	-
CC(C)(C)CC(=O)Nc1cccc2c1CCCC2	0	0	61	0	0	0	32	0	DNMT1 interf DR=0
CCC1(O)CC(c2ccccc2)=NN1C(=O)c1ccccc1F (stereo not drawn)	0	0	0	-	0	0	-	-
Nc1nnnn1/N=C/c1ccccc1OCc1ccc(Cl)cc1Cl	0	0	52.3	0	0	0	0	0
C=CC[C@@H](CC(=O)N[C@@H](CO)Cc1ccccc1)C(=O)NC[C@@H](OC(=O)[C@@H](CC=C)CC(=O)OC(C)(C)C)c1ccccc1	0	0	57	-	0	0	0	0
CCCCCCc1c(C)c2ccc(OCC(=O)N[C@@H](Cc3ccccc3)C(=O)O)cc2oc1=O	0	0	60.6	0	0	0	0	0
c1ccc(Cn2c3ccccc3c3nnc(SCCN4CCCCC4)nc32)cc1	0	0	0	0	0	0	-	-
O=c1o[nH]c(-c2ccccc2)c1-c1ccccc1	0	0	0	-	0	0	-	-
Cc1c(C)c2ccc(OCC(=O)N[C@@H](Cc3ccccc3)C(=O)O)cc2oc1=O	0	0	0	0	0	0	-	-
NC(=S)NN=C1c2cc(Cl)ccc2-c2c1cc(Cl)cc2[N+](=O)[O-]	0	0	51.0	-	0	0	0	0
CSCCC(NC(=O)c1cccc(C)c1)C(=O)NCc1cccs1 (stereo not drawn)	0	0	0	-	0	0	-	-
COc1ccc(CC(=O)Nc2ccc(-c3noc(-c4ccc(Cl)cc4)n3)cc2)cc1	0	0	50.7	0	0	0	0	0
Cc1cc(NC(=O)c2cc(-c3ccccn3)nc3c(Cl)cccc23)no1	0	0	58	0	0	0	0	0
CC(C)(C)S(=O)(=O)N1C[C@H]2C(=CC[C@@H]3C(=O)N(c4ccccc4)C(=O)[C@@H]32)[C@H]1CCO	0	0	0	-	0	0	-	-
CN(C)N=Nc1ccc(S(N)(=O)=O)cc1	0	0	0	0	0	0	-	-
COCCn1c(SCC(=O)Nc2ccc(F)cc2)nc2ccccc2c1=O	0	0	83	0	0	0	0	0
O=C(O)c1ccccc1-c1ccccc1C(=O)Nc1ccc(-c2nc3cc(Cl)ccc3o2)cc1	0	0	0	0	0	0	-	-
O=C(CCl)N1N=C(c2ccco2)CC1c1ccco1 (stereo not drawn)	0	0	87.5	0	0	0	0	0
COc1ccc(Cn2c(-c3ccco3)nc3oc4ccccc4c(=O)c3c2=O)cc1	0	0	0	0	0	0	-	-
CCN(CC(=O)Nc1ccccc1C(F)(F)F)C(=O)CCc1nc2sc3c(c2c(=O)[nH]1)CCCC3	0	0	0	-	0	0	-	-

Screening data: PubChem BioAssay, Sanford-Burnham Center for Chemical Genomics
